According to PubChem BioAssay:
The source made the active and inactive calls.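 The calls were made as follows, unless noted: active = Her2 level under about 52% in both replicate screens, with viability over 70% of control (limit read from the data); inconclusive = Her2 under the limit in one screen only, or viability under 70%; inactive = Her2 level above the set limit.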

Experiments:
[1] = reducers of endogenous Her2 protein level, primary screen, SKBR3 breast tumor cells, AlphaScreen, ATP viability (AID 461); conditions: 18-24 h, measured here: SKBR3 viability, ATP luminescence, at 10 µM;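 as to Her2 level: lower value means less Her2 protein in the cells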;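 as to viability: percent of carrier control wells set as 100% viability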
[2] = biological target: Receptor tyrosine-protein kinase erbB-2 (Homo sapiens) (UniProt P04626); assay: as above; conditions: 18-24 h, at 10 µM, stronger effect = lower value
Sequence of Receptor tyrosine-protein kinase erbB-2 (Homo sapiens) (P04626 whole entry, looked up): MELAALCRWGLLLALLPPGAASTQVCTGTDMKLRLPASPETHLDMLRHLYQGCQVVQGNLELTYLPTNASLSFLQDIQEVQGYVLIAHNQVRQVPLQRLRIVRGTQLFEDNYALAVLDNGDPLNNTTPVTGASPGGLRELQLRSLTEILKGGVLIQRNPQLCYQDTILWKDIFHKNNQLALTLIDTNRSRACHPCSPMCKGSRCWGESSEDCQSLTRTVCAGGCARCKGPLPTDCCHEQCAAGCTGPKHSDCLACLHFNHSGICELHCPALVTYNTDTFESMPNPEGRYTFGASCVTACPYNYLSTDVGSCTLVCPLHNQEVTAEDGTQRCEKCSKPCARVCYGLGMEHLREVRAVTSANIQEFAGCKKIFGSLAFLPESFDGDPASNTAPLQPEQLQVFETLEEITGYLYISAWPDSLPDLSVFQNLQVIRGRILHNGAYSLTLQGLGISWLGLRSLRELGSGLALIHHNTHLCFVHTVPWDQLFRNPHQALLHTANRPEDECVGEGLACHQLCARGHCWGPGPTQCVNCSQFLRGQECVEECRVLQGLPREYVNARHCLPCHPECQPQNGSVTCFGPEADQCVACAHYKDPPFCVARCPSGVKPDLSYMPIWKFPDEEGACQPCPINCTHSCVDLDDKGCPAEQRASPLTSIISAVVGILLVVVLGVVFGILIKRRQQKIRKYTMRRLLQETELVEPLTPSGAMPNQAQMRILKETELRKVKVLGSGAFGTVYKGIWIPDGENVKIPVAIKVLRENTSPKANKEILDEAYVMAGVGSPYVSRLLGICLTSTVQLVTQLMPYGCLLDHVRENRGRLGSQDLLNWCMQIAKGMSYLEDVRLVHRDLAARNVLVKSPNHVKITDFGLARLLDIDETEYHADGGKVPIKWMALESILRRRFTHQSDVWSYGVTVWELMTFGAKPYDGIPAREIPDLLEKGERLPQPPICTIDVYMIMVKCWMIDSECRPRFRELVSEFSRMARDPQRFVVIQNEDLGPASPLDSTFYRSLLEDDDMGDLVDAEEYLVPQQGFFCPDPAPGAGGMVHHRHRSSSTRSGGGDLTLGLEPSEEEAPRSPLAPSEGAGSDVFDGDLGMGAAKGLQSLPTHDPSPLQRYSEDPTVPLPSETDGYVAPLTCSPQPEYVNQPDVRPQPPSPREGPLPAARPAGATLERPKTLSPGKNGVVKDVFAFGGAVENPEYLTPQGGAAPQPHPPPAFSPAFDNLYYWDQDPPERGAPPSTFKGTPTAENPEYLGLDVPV

[3] = SK-BR-3 cell growth inhibitors, pilot screen, 24 h, human (AID 572;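 active = viability at or below 10% of carrier control in both of two separate runs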;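 also: compound exposure lasted between 18 and 24 h rather than exactly 24 h; 100% = carrier-treated control wells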); conditions: SK-BR-3 viability, CellTiter-Glo luminescence, at 10 µM, stronger effect = lower value
[4] = HUVEC growth inhibition – cell-based, human, primary screen (AID 575;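 active = viability at or below 30% in both replicate assays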;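 also: 100% = median of untreated cell wells with 0.1% DMSO on each plate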); conditions: HUVEC proliferation, CellTiter-Glo luminescence, 72 h; at 10 µM; stronger effect = lower value
Procedure, shortened: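 system = HUVEC primary cells | amount = 1250 cells/well | buffer or medium = supplemented EBM, 2% fetal bovine serum | dosing = single-point 10 µM, DMSO 0.1% final | times = 72 h compound incubation | detection = CTG luminescence | read-out = % viability relative to median vehicle-well signal on each plate | control set = vehicle and MePR control wells | format = collagen-coated 384-well format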

[5] = growth inhibitors of H69AR lung tumor, primary screen, human, duplicate replicates (AID 580;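 active = viability at or under a set limit in both replicates, limit being median viability minus 3 SD, cut at about 48% in these data, passing the limit was not always enough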;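 also: 100% = mean luminescence of untreated wells and 0% = no signal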); conditions: H69AR lung tumor cells viability, ATP luminescence, 72 h; at 10 µM; stronger effect = lower value
[6] = reversal of MRP1-mediated doxorubicin resistance, pilot screen, H69AR cells, doxorubicin co-treatment (AID 601;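 active = viability loss from added drug above about 55%, and viability with drug at most 40%, in both replicates, limit read from the data, passing the limit was not always enough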); conditions: CellTiter-Glo, 72 h, at 10 µM; for differential viability (reversal): stronger effect = higher value
[7] = 384-well plate pilot, post-Golgi transport modulator project, inhibition of yeast transport mutant growth (AID 636; in the data active = inhibition above about 31%); conditions: absorbance 615 nm, about 18 h, stronger effect = higher value
[8] = growth suppression of yeast trafficking mutant, preliminary HTS, modulators of trafficking downstream of Golgi apparatus project, 1536-format plate, OD 615 nm (AID 637; in the data active = inhibition above about 30%); conditions: yeast transport mutant growth, absorbance 615 nm, 18 h; stronger effect = higher value
[9] = H69AR cells + 2 uM doxorubicin, measured here: viability with 2 uM doxorubicin, stronger effect = lower value
[10] = H69AR cells, compound alone cytotoxicity

| Compound | viability [1] | Her2 level [2] | viability [3] | viability [4] | viability [5] | differential viability (reversal) ([6]; H69AR cells + 2 uM doxorubicin) | viability [6, 9] | viability [6, 10] | inhibition [7] | inhibition [8] |
| --- | --- | --- | --- | --- | --- | --- | --- | --- | --- | --- |
| O=C(Oc1ccc2c(c1)CCC2)N1CCOCC1 | 90% | 144% (inactive) | 90% (inactive) | 99.9% (inactive) | 95.6% (inactive) | 6.64% (inactive) | 88.9% | 95.6% | 4.87% (inactive) | -5% (inactive) |
| CCCN(CCC)C(=O)CSc1nc2ccccc2c(=O)n1C1CCCC1 | 136% | 60.5% (inactive) | 136% (inactive) | 87.2% (inactive) | 66.7% (inactive) | 10.4% (inactive) | 56.3% | 66.7% | -3.68% (inactive) | -2.54% (inactive) |
| Cc1cc(NC(=O)CSc2nc3ccsc3c(=O)n2NC(=O)c2ccccc2)no1 | 94.5% | 100% (inactive) | 94.5% (inactive) | 93.9% (inactive) | 97.1% (inactive) | 12% (inactive) | 85.1% | 97.1% | -0.93% (inactive) | 13.8% (inactive) |
| Cc1cc2c(cc1C)C(=O)NC(C)(C)C2 | 104% | 98% (inactive) | 104% (inactive) | 79.4% (inactive) | 95.2% (inactive) | -13.8% (inactive) | 109% | 95.2% | -2.7% (inactive) | -1.15% (inactive) |
| CSCCC(C(=O)Nc1ccc2c(c1)OCO2)N1C(=O)c2ccccc2C1=O (stereo not given) | 91% | 79% (inactive) | 91% (inactive) | 88.1% (inactive) | 96.4% (inactive) | 4.44% (inactive) | 92% | 96.4% | -1.3% (inactive) | -1.43% (inactive) |
| O=C(Cc1cccs1)Nc1ccccc1C(=O)O | 109% | 96.5% (inactive) | 109% (inactive) | 87.5% (inactive) | 103% (inactive) | 5.91% (inactive) | 97.2% | 103% | -4.67% (inactive) | 5.16% (inactive) |
| CCCCOCCCNC(=O)c1ccccc1OCC | 89% | 88.5% (inactive) | 89% (inactive) | 108% (inactive) | 87.8% (inactive) | 9.53% (inactive) | 78.2% | 87.8% | -3.72% (inactive) | -4.67% (inactive) |
| CCOC(=O)c1c(NC(=O)CSc2nc3c(c(=O)n(C)c(=O)n3C)n2C(C)C)sc(C)c1C | 106% | 94% (inactive) | 106% (inactive) | 91.4% (inactive) | 89.9% (inactive) | -2.12% (inactive) | 92.1% | 89.9% | -0.53% (inactive) | -3.23% (inactive) |
| CCOCCn1cnc2sc(C(=O)NCC(=O)OCC)c(C)c2c1=O | 95.5% | 90% (inactive) | 95.5% (inactive) | 86.6% (inactive) | 86.8% (inactive) | -1.89% (inactive) | 88.7% | 86.8% | -2.37% (inactive) | 2.9% (inactive) |
| Cc1nn(-c2ccc(F)cc2)c2nc(N)c(C#N)c(-c3cccs3)c12 | 80.5% | 75.5% (inactive) | 80.5% (inactive) | 85.4% (inactive) | 86.2% (inactive) | 4.98% (inactive) | 81.3% | 86.2% | -0.79% (inactive) | 3.44% (inactive) |
| COc1ccc(CCNC(=O)C2CCN(S(=O)(=O)c3cc(OC)ccc3OC)CC2)cc1 | 93% | 95% (inactive) | 93% (inactive) | 114% (inactive) | 103% (inactive) | 5.9% (inactive) | 96.8% | 103% | -7.97% (inactive) | 4.59% (inactive) |
| C/C(N)=C(/C#N)C(=O)COC(=O)c1cc(C)n(-c2ccc(F)cc2)c1C | 91% | 97.5% (inactive) | 91% (inactive) | 49.4% (inactive) | 98.1% (inactive) | -0.13% (inactive) | 98.2% | 98.1% | -4.53% (inactive) | -1.45% (inactive) |
| COc1cc(C(=O)N2CCC(c3nc(-c4cccnc4)no3)CC2)cc(OC)c1OC | 96% | 110% (inactive) | 96% (inactive) | 110% (inactive) | 93.9% (inactive) | 11.1% (inactive) | 82.8% | 93.9% | -2.16% (inactive) | 6% (inactive) |
| Cn1c(Cc2csc(N)n2)nnc1SCC(=O)NCc1ccccc1 | 93% | 99.5% (inactive) | 93% (inactive) | 114% (inactive) | 100% (inactive) | -11.2% (inactive) | 111% | 100% | 0.39% (inactive) | -4.52% (inactive) |
| CC(C)(C)c1cc(C(=O)O)nn1-c1ccccc1 | 112% | 92% (inactive) | 112% (inactive) | 98.1% (inactive) | 92.2% (inactive) | 5.08% (inactive) | 87.1% | 92.2% | -4.47% (inactive) | -2.54% (inactive) |
| N#CC1=C(N)Oc2n[nH]c(-c3cccs3)c2C1c1cccs1 (stereo not given) | 96.5% | 79.5% (inactive) | 96.5% (inactive) | 81.4% (inactive) | 83.8% (inactive) | -2.47% (inactive) | 86.3% | 83.8% | -3.73% (inactive) | -1.31% (inactive) |
